Experimental data as given in ChEMBL document CHEMBL5260824, “9-Deazapurines as Broad-Spectrum Inhibitors of the ABC Transport Proteins P-Glycoprotein, Multidrug Resistance-Associated Protein 1, and Breast Cancer Resistance Protein” (J Med Chem, 2017).

Experiments:
H69AR = assay: Reversal of Daunorubicin resistance in human NCI-H69AR cells assessed as Daunorubicin GI50 at 10 uM measured for 72 hrs by MTT assay; type: functional
Procedure, shortened: (§1)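 Reversal assay: resistant lines (A2780/ADR, H69AR, MDCK II BCRP) and parental lines seeded as for MTT assay with modulator solutions of 1, 10 and 100 µM added (final 0.1, 1, 10 µM) and daunorubicin (P-gp, MRP1) or SN-38 (BCRP) at final 10 nM–10 µM. 72 h, MTT read-out; GI50 by variable-slope fit. Resistance factor = resistant/sensitive GI50; potentiation factor = GI50 without/with modulator.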

[1] = Reversal of SN-38 resistance in dog MDCK-II-BCRP cells assessed as SN-38 GI50 at 10 uM measured for 72 hrs by MTT assay; type: functional; settings: Canis lupus familiaris; procedure, shortened: as §1
MRP1 = MRP1 (Homo sapiens, UniProt P33527); assay: Inhibition of MRP1 in human NCI-H69AR cells at 10 uM incubated for 180 mins in presence of daunorubicin by flow cytometry analysis relative to control; type: cell-based; settings: probe daunorubicin
Procedure, shortened: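 H69AR cells (doxorubicin-selected small cell lung cancer, RPMI-1640/20% FBS), about 60,000 per well, preincubated 15 min with compound (100 nM–100 µM added solutions, in unsupplemented medium), then daunorubicin (30 µM solution added); steady state after 180 min, 37 °C, 5% CO2. Cells resuspended; flow cytometry, 488 nm excitation, FL3 (≥670 nm). Reference inhibitor 75 at 10 µM = 100%; Imax relative to it.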

MDCK-II = assay: Antiproliferative activity against dog MDCK-II cells assessed as reduction in cell viability measured for 72 hrs bt MTT assay; type: functional; settings: Canis lupus familiaris
[2] = Inhibition of daunorubicin sensitive human A2780 ADR cells expressing P-gp measured for 72 hrs by MTT assay; type: functional; procedure, shortened: as §1
[3] = Potentiation factor, ratio of GI50 for daunorubicin resistant human A2780 ADR cells expressing P-gp cells to GI50 for reversal of daunorubicin resistance in human A2780 ADR cells assessed as daunorubicin GI50 at 1 uM by MTT assay (reference value: 1 uM); type: functional; procedure, shortened: as §1
[4] = Potentiation factor, ratio of GI50 for SN-38 resistant dog MDCK-II-BCRP cells expressing BCRP cells to GI50 for reversal of SN-38 resistance in dog MDCK-II-BCRP cells assessed as SN-38 GI50 at 0.1 uM (reference value: 1 uM); type: functional, Canis lupus familiaris; procedure, shortened: as §1
[5] = Sensitization of human A2780 ADR cells expressing P-gp assessed as maximal sensitivity at 10 uM relative to control; type: functional
Procedure, shortened: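 Resistant lines were exposed to daunorubicin (A2780/ADR, H69AR) or SN-38 (MDCK II BCRP) over 10 nM–10 µM final, with or without modulator, for 72 h. Viability was read by MTT. Potentiation factor is GI50 without modulator over GI50 with modulator. Maximal sensitization is pf at 10 µM divided by the native resistance factor, in percent.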

MRP1, sequence (P33527 whole entry): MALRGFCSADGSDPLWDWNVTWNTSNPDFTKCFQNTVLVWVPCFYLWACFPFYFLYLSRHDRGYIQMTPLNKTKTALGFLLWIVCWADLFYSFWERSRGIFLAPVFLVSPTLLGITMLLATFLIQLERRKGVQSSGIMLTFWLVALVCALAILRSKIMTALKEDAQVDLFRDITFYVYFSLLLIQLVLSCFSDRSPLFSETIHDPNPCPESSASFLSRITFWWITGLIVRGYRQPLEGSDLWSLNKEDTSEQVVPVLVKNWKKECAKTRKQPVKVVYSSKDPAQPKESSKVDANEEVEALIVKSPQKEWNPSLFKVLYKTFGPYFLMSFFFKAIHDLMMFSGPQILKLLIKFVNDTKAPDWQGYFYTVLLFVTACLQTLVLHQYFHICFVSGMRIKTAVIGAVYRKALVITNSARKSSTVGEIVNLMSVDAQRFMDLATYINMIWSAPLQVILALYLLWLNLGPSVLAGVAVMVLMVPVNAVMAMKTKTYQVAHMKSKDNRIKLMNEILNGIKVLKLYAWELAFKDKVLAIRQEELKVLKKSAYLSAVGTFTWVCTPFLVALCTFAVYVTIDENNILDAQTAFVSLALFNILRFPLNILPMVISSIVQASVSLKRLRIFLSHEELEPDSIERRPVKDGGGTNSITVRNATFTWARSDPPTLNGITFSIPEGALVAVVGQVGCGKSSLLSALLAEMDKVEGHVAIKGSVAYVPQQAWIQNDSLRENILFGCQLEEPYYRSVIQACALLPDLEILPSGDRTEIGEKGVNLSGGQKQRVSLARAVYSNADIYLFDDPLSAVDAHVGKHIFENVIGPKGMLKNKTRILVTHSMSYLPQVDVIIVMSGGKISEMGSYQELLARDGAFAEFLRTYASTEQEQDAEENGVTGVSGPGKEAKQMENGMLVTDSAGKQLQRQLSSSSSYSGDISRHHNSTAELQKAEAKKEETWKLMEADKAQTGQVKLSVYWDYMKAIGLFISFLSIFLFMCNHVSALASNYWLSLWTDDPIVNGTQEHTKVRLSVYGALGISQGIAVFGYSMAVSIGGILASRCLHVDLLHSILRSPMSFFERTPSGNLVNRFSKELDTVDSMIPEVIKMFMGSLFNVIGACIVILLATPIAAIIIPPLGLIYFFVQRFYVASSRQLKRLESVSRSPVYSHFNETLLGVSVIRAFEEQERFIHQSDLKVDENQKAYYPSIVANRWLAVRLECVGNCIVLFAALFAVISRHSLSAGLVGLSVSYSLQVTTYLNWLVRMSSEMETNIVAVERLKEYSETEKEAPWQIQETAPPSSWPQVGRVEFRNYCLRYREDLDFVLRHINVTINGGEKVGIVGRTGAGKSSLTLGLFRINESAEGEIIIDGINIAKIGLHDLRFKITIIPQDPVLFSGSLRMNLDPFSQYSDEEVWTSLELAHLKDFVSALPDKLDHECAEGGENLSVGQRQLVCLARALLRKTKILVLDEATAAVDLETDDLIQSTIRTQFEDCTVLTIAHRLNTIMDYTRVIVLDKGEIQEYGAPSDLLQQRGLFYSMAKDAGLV

Structure (SMILES): N#Cc1cn(CCCc2ccccc2)c2c(N3CCN(CCc4c[nH]c5ccccc45)CC3)ncnc12
- GI50 (H69AR): 0.445 µM
- GI50 [1]: 0.061 µM
- inhibition at 3 h, 10 µM (MRP1): > 25%
- GI50 (MDCK-II): 37.2 µM
- GI50 [2]: 0.01 µM
- RatioGI50 [3]: 9.8
- PF [4]: 1.9
- Activity [5]: 24%
